Assay results as given in ChEMBL document CHEMBL4118114 (Bioorg Med Chem, 2018).
Starred links: 1 amine or outer side, 2 acyl side, 3 side chain; linkers in the order of their positions; H or OH if unused. Positions of bridges follow the written chain, without caps; N, C: chain ends. Non-standard residues stand in square brackets, D forms with d. Residues, ends and D or L forms follow the SMILES beside them. oXylylene = c1ccc(C[*:2])c(C[*:1])c1; X1 = O=C(CCC[*:2])[*:1]; Mpa = O=C(O)CCS

Key:
[1] = Half life in Sherman rat plasma; format: ADME, cell-free
[2] = biological target: T1, Oxytocin receptor (Homo sapiens) (UniProt P30559); test: (§1) Agonist activity at human mammary gland oxytocin receptor expressed in CHO cells assessed as increase in intracellular calcium flux measured for 5 mins by Fluo-4-AM dye based FLIPR assay; format: functional, cell-based
T1 sequence (whole entry): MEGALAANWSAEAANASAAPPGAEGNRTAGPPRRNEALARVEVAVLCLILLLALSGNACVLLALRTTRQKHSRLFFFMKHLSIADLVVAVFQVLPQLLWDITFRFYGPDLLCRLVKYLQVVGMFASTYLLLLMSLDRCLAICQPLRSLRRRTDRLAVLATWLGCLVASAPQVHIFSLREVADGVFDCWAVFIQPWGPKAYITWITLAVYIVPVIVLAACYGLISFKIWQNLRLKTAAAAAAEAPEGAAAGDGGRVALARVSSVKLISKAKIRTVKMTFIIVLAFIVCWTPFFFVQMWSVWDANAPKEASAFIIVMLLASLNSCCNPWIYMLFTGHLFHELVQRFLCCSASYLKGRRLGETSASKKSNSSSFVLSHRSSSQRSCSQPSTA
In short: (§2)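 Stably transfected CHO lines, one human receptor each, grown in F-12K with 10% FBS, geneticin 200 µg/mL, 37 °C, 10% CO2. Plated 50,000 cells/well for 24 h, then loaded 60 min with 2 µM Fluo-4-AM. Compound dilution series added on FLIPR and calcium signal recorded 5 min for agonist activity. Each compound tested at least 3 times in duplicate.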

Oxytocin receptor [3] = biological target: T2, Oxytocin receptor (Homo sapiens, UniProt P30559); test: Displacement of [3H]OT from human mammary gland oxytocin receptor expressed in HEK293 cell membrane after 1 hr by scintillation counting method; format: cell membranes
T2 sequence (P30559 whole entry): T1 sequence (whole entry)
In short: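 Membranes from a stable HEK clone expressing human OTR cloned from mammary gland RNA. Filtration binding with 1 nM final [3H]OT in 50 mM Tris, 5 mM MgCl2, 0.1% BSA, pH 7.4, for 1 h at room temperature. GF/C filters, washed 5 times ice-cold. Ki by Cheng-Prusoff. Three experiments in duplicate.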

Vasopressin V1b receptor [4] = biological target: T3, Vasopressin V1b receptor (Homo sapiens, UniProt P47901); test: Antagonist activity at human vasopressin V1b receptor expressed in CHO cells assessed as inhibition of agonist-induced intracellular calcium flux preincubated for 20 mins followed by AVP addition measured for 5 mins by Fluo-4-AM dye based FLIPR assay; format: functional, cell-based
T3 sequence (P47901 whole entry): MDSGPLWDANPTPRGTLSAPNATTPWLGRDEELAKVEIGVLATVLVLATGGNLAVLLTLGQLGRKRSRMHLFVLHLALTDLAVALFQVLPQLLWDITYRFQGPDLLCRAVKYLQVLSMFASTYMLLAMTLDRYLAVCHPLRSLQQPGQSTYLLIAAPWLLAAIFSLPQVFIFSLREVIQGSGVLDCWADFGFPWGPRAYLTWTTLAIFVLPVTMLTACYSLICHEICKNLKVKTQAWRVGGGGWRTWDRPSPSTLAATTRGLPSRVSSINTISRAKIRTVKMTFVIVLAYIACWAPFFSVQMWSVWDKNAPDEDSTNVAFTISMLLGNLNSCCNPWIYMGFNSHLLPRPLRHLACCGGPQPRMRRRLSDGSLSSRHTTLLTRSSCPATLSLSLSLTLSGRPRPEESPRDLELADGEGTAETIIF
In short: (§3)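 CHO cells stably expressing the relevant human receptor, plated 24 h, loaded 60 min with 2 µM Fluo-4-AM and read on FLIPR. […] IC50 came from a variable-slope single-site competition fit of normalized fluorescence. At least 3 runs in duplicate.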

Vasopressin V1a receptor [5] = biological target: T4, Vasopressin V1a receptor (Homo sapiens, UniProt P37288); test: Displacement of [3H]AVP from human liver vasopressin V1a receptor expressed in HEK293 cell membrane after 1 hr by scintillation counting method; format: cell membranes
T4 sequence (P37288 whole entry): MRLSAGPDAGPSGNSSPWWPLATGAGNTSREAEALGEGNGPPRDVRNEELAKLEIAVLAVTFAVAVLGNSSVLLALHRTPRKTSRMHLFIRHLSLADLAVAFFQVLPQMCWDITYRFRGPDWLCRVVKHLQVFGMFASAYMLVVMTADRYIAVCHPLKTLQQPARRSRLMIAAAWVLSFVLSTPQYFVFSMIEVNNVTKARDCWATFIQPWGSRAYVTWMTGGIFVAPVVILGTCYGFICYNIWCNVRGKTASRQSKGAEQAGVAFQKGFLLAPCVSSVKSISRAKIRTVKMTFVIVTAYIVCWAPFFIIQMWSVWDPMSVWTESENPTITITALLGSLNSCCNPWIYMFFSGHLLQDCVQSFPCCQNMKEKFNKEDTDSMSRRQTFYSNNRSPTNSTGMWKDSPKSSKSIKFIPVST
In short: (§4)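 Membranes from transiently transfected HEK293 cells. Receptors were cloned from human liver (V1a) or kidney (V2) RNA. SPA assay with yttrium silicate beads in 50 mM Tris, 120 mM NaCl, 5 mM KCl, 2 mM CaCl2, 10 mM MgCl2. 4 nM [3H]AVP added, compound in 2% DMSO, 1 h at room temperature. Ki by Cheng-Prusoff. Three experiments in duplicate.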

Vasopressin V1a receptor [6] = biological target: T4, Vasopressin V1a receptor; test: Agonist activity at human liver vasopressin V1a receptor expressed in CHO cells assessed as increase in intracellular calcium flux measured for 5 mins by Fluo-4-AM dye based FLIPR assay; format: functional, cell-based; in short: as §2
[7] = Thermal stability of the compound at 50 degC at 0.5 mg/ml after 10 days by LC-MS analysis; format: physicochemical; conditions: 240 h
In short: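 Peptides dissolved in water at 0.5 mg/mL and held at 50 °C. After 10 days, aliquots were analysed by direct-injection LC-MS. Remaining peptide was expressed as a percentage of the corresponding peak before heating.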

Vasopressin V1a receptor [8] = biological target: T4, Vasopressin V1a receptor; test: Antagonist activity at human liver vasopressin V1a receptor expressed in CHO cells assessed as inhibition of agonist-induced intracellular calcium flux preincubated for 20 mins followed by AVP addition measured for 5 mins by Fluo-4-AM dye based FLIPR assay; format: functional, cell-based; in short: as §3
Oxytocin receptor [9] = biological target: T2, Oxytocin receptor; test: Antagonist activity at human mammary gland oxytocin receptor expressed in CHO cells assessed as inhibition of agonist-induced intracellular calcium flux preincubated for 20 mins followed by oxytocin addition measured for 5 mins by Fluo-4-AM dye based FLIPR assay; format: functional, cell-based; in short: as §3
Vasopressin V1b receptor [10] = biological target: T3, Vasopressin V1b receptor; test: Displacement of [3H]AVP from human vasopressin V1b receptor expressed in HEK293 cell membrane after 1 hr by scintillation counting method; format: cell membranes
Oxytocin receptor [11] = biological target: T2, Oxytocin receptor; test: as §1; format: functional, cell-based; in short: as §2
Vasopressin V1b receptor [12] = biological target: T3, Vasopressin V1b receptor; test: Agonist activity at human vasopressin V1b receptor expressed in CHO cells assessed as increase in intracellular calcium flux measured for 5 mins by Fluo-4-AM dye based FLIPR assay; format: functional, cell-based
Vasopressin V2 receptor [13] = biological target: T5, Vasopressin V2 receptor (Homo sapiens, UniProt P30518); test: Antagonist activity at human kidney vasopressin V2 receptor expressed in CHO cells assessed as inhibition of agonist-induced intracellular calcium flux preincubated for 20 mins followed by AVP addition measured for 5 mins by Fluo-4-AM dye based FLIPR assay; format: functional, cell-based
T5 sequence (P30518 whole entry): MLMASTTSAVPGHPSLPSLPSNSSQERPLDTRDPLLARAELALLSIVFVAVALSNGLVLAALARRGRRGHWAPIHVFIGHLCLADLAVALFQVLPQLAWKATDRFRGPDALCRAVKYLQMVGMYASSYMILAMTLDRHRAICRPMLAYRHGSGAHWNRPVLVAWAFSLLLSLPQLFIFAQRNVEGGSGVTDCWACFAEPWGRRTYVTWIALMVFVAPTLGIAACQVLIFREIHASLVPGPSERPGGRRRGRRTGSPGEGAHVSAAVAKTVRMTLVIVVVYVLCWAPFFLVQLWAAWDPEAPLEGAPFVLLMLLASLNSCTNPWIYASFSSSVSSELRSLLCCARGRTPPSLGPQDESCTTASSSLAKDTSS
In short: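 CHO cells stably expressing the relevant human receptor, plated 24 h, loaded 60 min with 2 µM Fluo-4-AM and read on FLIPR. IC50 came from a variable-slope single-site competition fit of normalized fluorescence. At least 3 runs in duplicate.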

Vasopressin V2 receptor [14] = biological target: T5, Vasopressin V2 receptor; test: Agonist activity at human kidney vasopressin V2 receptor expressed in CHO cells assessed as increase in intracellular calcium flux measured for 5 mins by Fluo-4-AM dye based FLIPR assay; format: functional, cell-based; in short: as §2
Homo sapiens [15] = species on record: Homo sapiens; test: Selectivity index, ratio of Ki for human liver vasopressin V1a receptor to Ki for human mammary gland oxytocin receptor
In short: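 Ratio of binding Ki from the radioligand displacement assays, calculated as the strongest AVP receptor subtype binding value divided by the OTR value.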

Vasopressin V2 receptor [16] = biological target: T5, Vasopressin V2 receptor; test: Displacement of [3H]AVP from human kidney vasopressin V2 receptor expressed in HEK293 cell membrane after 1 hr by scintillation counting method; format: cell membranes; in short: as §4
Homo sapiens [17] = species on record: Homo sapiens; test: Selectivity index, ratio of IC50 for human mammary gland oxytocin receptor to IC50 for human liver vasopressin V1a receptor
Homo sapiens [18] = species on record: Homo sapiens; test: Selectivity index, ratio of IC50 for human liver vasopressin V1a receptor to IC50 for human mammary gland oxytocin receptor
Homo sapiens [19] = species on record: Homo sapiens; test: Selectivity index, ratio of Ki for human mammary gland oxytocin receptor to Ki for human liver vasopressin V1a receptor
In short: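 Ratio of binding Ki from the radioligand displacement assays, calculated as the OTR binding value divided by the V1a value.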

SMILES | half-life [1] [min] | %max [2] [%] | Ki (Oxytocin receptor [3]) [nM] | IC50 (Vasopressin V1b receptor [4]) | Ki (Vasopressin V1a receptor [5]) [nM] | EC50 (Vasopressin V1a receptor [6]) [nM] | Stability [7] | IC50 (Vasopressin V1a receptor [8]) [nM] | IC50 (Oxytocin receptor [9]; cho) | Ki (Vasopressin V1b receptor [10]) [nM] | EC50 (Oxytocin receptor [11]) [nM] | EC50 (Vasopressin V1b receptor [12]) [nM] | IC50 (Vasopressin V2 receptor [13]) | EC50 (Vasopressin V2 receptor [14]) [nM] | Ratio Ki (Homo sapiens [15]) | Ki (Vasopressin V2 receptor [16]) [nM] | Ratio IC50 (Homo sapiens [17]) | Ratio IC50 (Homo sapiens [18]) | IC50 (Oxytocin receptor [9]; read-out: IC50) [nM] | Ratio Ki (Homo sapiens [19])
CC[C@H](C)[C@@H]1NC(=O)[C@H](Cc2ccc(O)cc2)NC(=O)[C@@H](N)CSSC[C@@H](C(=O)N2CCC[C@H]2C(=O)N[C@@H](CC(C)C)C(=O)NCC(N)=O)NC(=O)[C@H](CC(N)=O)NC(=O)[C@H](CCC(N)=O)NC1=O [OXYTOCIN] | 3 | – | – | – | – | – | – | – | – | – | – | – | – | – | – | – | – | – | – | –
CC[C@H](C)[C@@H]1NC(=O)[C@H](Cc2ccc(OC)cc2)NC(=O)CCCSC[C@@H](C(=O)N2CCC[C@H]2C(=O)N[C@@H](CC(C)C)C(=O)NCC(N)=O)NC(=O)[C@H](CC(N)=O)NC(=O)[C@H](CCC(N)=O)NC1=O (Y(Me)IQNCPLG-NH2; linker N-5 via X1) | – | 45 | – | – | – | – | – | – | – | – | – | – | – | – | – | – | – | – | – | –
CC[C@H](C)[C@@H]1NC(=O)[C@H](Cc2ccc(O)cc2)NC(=O)CCSCc2cccc(c2)CSC[C@@H](C(=O)N2CCC[C@H]2C(=O)N[C@@H](CC(C)C)C(=O)NCC(N)=O)NC(=O)[C@H](CC(N)=O)NC(=O)[C@H](CCC(N)=O)NC1=O | – | 75 | 50 | Not Active | 1680 | > 20000 | Stable | 4400 | Not Active | > 6000 | 34 | 2970 | – | – | – | – | – | – | – | –
CC[C@H](C)[C@@H]1NC(=O)[C@H](Cc2ccc(O)cc2)NC(=O)CCSCc2ccccc2CSC[C@@H](C(=O)N2CCC[C@H]2C(=O)N[C@@H](CCCNC(=N)N)C(=O)NCC(N)=O)NC(=O)[C@H](CC(N)=O)NC(=O)[C@H](CCC(N)=O)NC1=O ([Mpa]YIQNCPRG-NH2; linker 1-6 via oXylylene) | – | – | 166 | Not Active | 30 | > 20000 | – | 14 | – | > 6000 | > 10000 | 9260 | Not Active | 18900 | 0.2 | > 6000 | 123 | 0.008 | 1720 | 5.5
CC[C@H](C)[C@@H]1NC(=O)[C@H](Cc2ccc(O)cc2)NC(=O)CCSCc2ccccc2CSC[C@@H](C(=O)N2CCC[C@H]2C(=O)N[C@@H](CC(C)C)C(=O)NCC(N)=O)NC(=O)[C@H](CC(N)=O)NC(=O)[C@H](CCC(N)=O)NC1=O | – | – | 220 | Not Active | 69 | > 20000 | – | 35 | Not Active | > 6000 | – | 8300 | – | – | – | – | – | – | – | –
